We go through 2 molecules from ChEMBL document CHEMBL3272128, “Antileukemic activity of derivatives of 1-phenyl-2,5-dimethyl-3,4-bis(hydroxymethyl)pyrrole bis(N-methylcarbamate)” (J Med Chem, 1977).

A value given as a limit tells only on which side of the number the result lay.

One may read the T/C as the result in the treated group divided by that in the control group, in per cent.

The subject of the first data set is P388. The data set can be described thus: Antileukemic activity against mouse P388 cells allografted in female CDF1 mouse assessed as change in body weight at 100 mg/kg, ip using hydroxypropylcellulose suspension total 9 daily doses started 24 hrs after tumor inoculation. It counts as functional. The settings on record: route intraperitoneal. The gist of the method: (§1)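 Female CDF1 mice got P388 ascitic fluid ip. Test agent was given ip as a Flucel (hydroxypropylcellulose) suspension, nine daily doses starting 24 h after tumor inoculation. Read-out was the treated minus control animal weight difference (T − C, g), recorded on day 5.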
For the molecule `CNC(=O)OCc1c(COC(=O)NC)c(C)n(-c2ccccc2)c1C`, the Activity is -2.1 g.

The next data set deals with Mus musculus. Nature of the data set: Toxicity in female CDF1 mouse allografted with mouse P388 cells assessed as survivors on day 5 at 200 mg/kg, ip using hydroxypropylcellulose suspension. It is filed as organism-based. Details: dose 200 mg/kg, route intraperitoneal. The settings on record: in vivo. A digest of the protocol:
(§2)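 Female CDF1 mice were inoculated ip with P388 leukemia ascitic fluid. Test agent was suspended in hydroxypropylcellulose (Flucel) and given ip as nine daily doses, starting 24 h after tumor inoculation. Survivors were counted on day 5 as the toxicity read-out.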
With `CNC(=O)OCc1c(COC(=O)NC)c(C)n(-c2ccccc2)c1C`, the Activity entry was “Toxic”.

A further data set relates to P388. The data set can be described thus: Antileukemic activity against mouse P388 cells allografted in female CDF1 mouse assessed as tumor growth inhibition at 200 mg/kg, ip using hydroxypropylcellulose suspension total 9 daily doses started 24 hrs after tumor inoculation. It is filed as functional. The settings on record: route intraperitoneal. The gist of the method:
(§3)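 P388 ascitic fluid was inoculated ip into female CDF1 mice. Dosing was ip in a Flucel (hydroxypropylcellulose) suspension, given daily for nine doses beginning 24 h post-inoculation. Activity was median survival time expressed as % T/C, with % T/C > 125 taken as significant.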
For `CNC(=O)OCc1c(COC(=O)NC)c(C)n(-c2ccccc2)c1C`, the T/C is less than 50%.

The next data set deals with Mus musculus. Nature of the data set: Toxicity in male CDF1 mouse allografted with mouse P388 cells assessed as survivors on day 5 at 12.5 mg/kg, ip using saline as vehicle. It is filed as organism-based. Details: dose 12.5 mg/kg, route intraperitoneal. The settings on record: in vivo. A digest of the protocol: (§4)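 P388 leukemia ascitic fluid was implanted ip into male CDF1 mice. Compound was given ip in saline vehicle as nine daily doses, starting 24 h post-inoculation. Survivor counts were taken on day 5.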
Turning to `CNC(=O)OCc1c(COC(=O)NC)c(C)n(-c2ccc(Cl)cc2)c1C`, the Activity entry is listed as “Non-toxic”.

For the next data set, the system named is P388. Nature of the data set: Antileukemic activity against mouse P388 cells allografted in male CDF1 mouse assessed as tumor growth inhibition at 12.5 mg/kg, ip using hydroxypropylcellulose suspension total 9 daily doses started 24 hrs after tumor inoculation. It counts as functional. The settings on record: route intraperitoneal. A digest of the protocol: (§5)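 Male CDF1 mice received P388 ascitic fluid ip, then ip doses in Flucel (hydroxypropylcellulose) suspension, nine daily, beginning 24 h after inoculation. Efficacy was median survival time as % T/C; values > 125 were considered significant.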
In the case of `CNC(=O)OCc1c(COC(=O)NC)c(C)n(-c2ccccc2)c1C`, the T/C came out at 145%.

The subject of a further data set is P388. The data set can be described thus: Antileukemic activity against mouse P388 cells allografted in male CDF1 mouse assessed as change in body weight at 50 mg/kg, ip using saline as vehicle total 9 daily doses started 24 hrs after tumor inoculation. It is filed as functional. The settings on record: route intraperitoneal. A digest of the protocol:
(§6)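 In male CDF1 mice bearing ip-inoculated P388 ascitic fluid, drug was given ip in saline vehicle, once daily for nine doses starting 24 h after inoculation. Body weight difference, treated minus control (g), was recorded on day 5.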
As to `CNC(=O)OCc1c(COC(=O)NC)c(C)n(-c2ccc(Cl)cc2)c1C`, the Activity is -2.9 g.

In a further data set the test system is Mus musculus. The data set can be described thus: Toxicity in female CDF1 mouse allografted with mouse P388 cells assessed as survivors on day 5 at 25 mg/kg, ip using hydroxypropylcellulose suspension. The settings on record: in vivo. Details: dose 25 mg/kg, route intraperitoneal. It counts as organism-based. A digest of the protocol: as §2
For the molecule `CNC(=O)OCc1c(COC(=O)NC)c(C)n(-c2ccccc2)c1C`, the Activity entry is recorded as “Non-toxic”.

The next data set deals with P388. Nature of the data set: Antileukemic activity against mouse P388 cells allografted in male CDF1 mouse assessed as tumor growth inhibition at 25 mg/kg, ip using hydroxypropylcellulose suspension total 9 daily doses started 24 hrs after tumor inoculation. It is filed as functional. The settings on record: route intraperitoneal. A digest of the protocol:
as §5
As for `CNC(=O)OCc1c(COC(=O)NC)c(C)n(-c2ccccc2)c1C`, the T/C was determined as 148%.

For a further data set, the system named is P388. Nature of the data set: Antileukemic activity against mouse P388 cells allografted in female CDF1 mouse assessed as tumor growth inhibition at 25 mg/kg, ip using hydroxypropylcellulose suspension total 9 daily doses started 24 hrs after tumor inoculation. The settings on record: route intraperitoneal. It counts as functional. The gist of the method: as §3
`CNC(=O)OCc1c(COC(=O)NC)c(C)n(-c2ccccc2)c1C`: the T/C is 127%.

Another data set concerns P388. The data set can be described thus: Antileukemic activity against mouse P388 cells allografted in male CDF1 mouse assessed as tumor growth inhibition at 25 mg/kg, ip using saline as vehicle total 9 daily doses started 24 hrs after tumor inoculation. It counts as functional. The settings on record: route intraperitoneal. The gist of the method:
(§7)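 P388 ascitic fluid was given ip to male CDF1 mice. Treatment was ip in saline, nine daily doses from 24 h post-inoculation. Median survival time was expressed as % T/C, and % T/C > 125 was considered significant.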
Consider `CNC(=O)OCc1c(COC(=O)NC)c(C)n(-c2ccc(Cl)cc2)c1C`, for which the T/C was 142%.

The subject of a further data set is P388. The data set can be described thus: Antileukemic activity against mouse P388 cells allografted in male CDF1 mouse assessed as change in body weight at 12.5 mg/kg, ip using saline as vehicle total 9 daily doses started 24 hrs after tumor inoculation. It counts as functional. The settings on record: route intraperitoneal. The gist of the method:
as §6
Consider `CNC(=O)OCc1c(COC(=O)NC)c(C)n(-c2ccc(Cl)cc2)c1C`, for which the Activity is recorded as -1.3 g.

Another data set concerns P388. The data set can be described thus: Antileukemic activity against mouse P388 cells allografted in male CDF1 mouse assessed as change in body weight at 25 mg/kg, ip using saline as vehicle total 9 daily doses started 24 hrs after tumor inoculation. It is filed as functional. The settings on record: route intraperitoneal. The gist of the method: as §6
For `CNC(=O)OCc1c(COC(=O)NC)c(C)n(-c2ccc(Cl)cc2)c1C`, the Activity was -3.8 g.

In another data set the test system is P388. The data set can be described thus: Antileukemic activity against mouse P388 cells allografted in male CDF1 mouse assessed as tumor growth inhibition at 50 mg/kg, ip using saline as vehicle total 9 daily doses started 24 hrs after tumor inoculation. It counts as functional. The settings on record: route intraperitoneal. The gist of the method:
as §7
Turning to `CNC(=O)OCc1c(COC(=O)NC)c(C)n(-c2ccc(Cl)cc2)c1C`, the T/C worked out at 80%.

The next data set concerns Mus musculus. Nature of the data set: Toxicity in male CDF1 mouse allografted with mouse P388 cells assessed as survivors on day 5 at 25 mg/kg, ip using saline as vehicle. The settings on record: in vivo. Details: dose 25 mg/kg, route intraperitoneal. It counts as organism-based. The gist of the method: as §4
For the molecule `CNC(=O)OCc1c(COC(=O)NC)c(C)n(-c2ccc(Cl)cc2)c1C`, the Activity result is “Non-toxic”.

The test system of a further data set is P388. Nature of the data set: Antileukemic activity against mouse P388 cells allografted in female CDF1 mouse assessed as tumor growth inhibition at 50 mg/kg, ip using hydroxypropylcellulose suspension total 9 daily doses started 24 hrs after tumor inoculation. It counts as functional. The settings on record: route intraperitoneal. The gist of the method: as §3
Turning to `CNC(=O)OCc1c(COC(=O)NC)c(C)n(-c2ccccc2)c1C`, the T/C is less than 50%.

In another data set the test system is P388. Nature of the data set: Antileukemic activity against mouse P388 cells allografted in female CDF1 mouse assessed as tumor growth inhibition at 100 mg/kg, ip using hydroxypropylcellulose suspension total 9 daily doses started 24 hrs after tumor inoculation. It counts as functional. The settings on record: route intraperitoneal. The gist of the method:
as §3
`CNC(=O)OCc1c(COC(=O)NC)c(C)n(-c2ccccc2)c1C`: the T/C is listed as less than 50%.

In the next data set the test system is P388. The data set can be described thus: Antileukemic activity against mouse P388 cells allografted in male CDF1 mouse assessed as change in body weight at 12.5 mg/kg, ip using hydroxypropylcellulose suspension total 9 daily doses started 24 hrs after tumor inoculation. The settings on record: route intraperitoneal. It counts as functional. A digest of the protocol:
(§8)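 Male CDF1 mice were inoculated ip with P388 ascitic fluid. Compound was given ip as a Flucel (hydroxypropylcellulose) suspension, nine daily doses from 24 h after inoculation. Animal weight difference (T − C, g) was recorded on the fifth day.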
On to `CNC(=O)OCc1c(COC(=O)NC)c(C)n(-c2ccccc2)c1C`, for which the Activity is -1.3 g.

The next data set deals with Mus musculus. The data set can be described thus: Toxicity in male CDF1 mouse allografted with mouse P388 cells assessed as survivors on day 5 at 25 mg/kg, ip using hydroxypropylcellulose suspension. It counts as organism-based. Details: dose 25 mg/kg, route intraperitoneal. The settings on record: in vivo. The gist of the method: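 Male CDF1 mice received an ip inoculation of P388 leukemia ascitic fluid. Dosing was ip in a hydroxypropylcellulose (Flucel) suspension, once daily for nine days, beginning 24 h after tumor implantation. Toxicity was scored as survivors recorded on the fifth day.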
With `CNC(=O)OCc1c(COC(=O)NC)c(C)n(-c2ccccc2)c1C`, the Activity entry was “Non-toxic”.

The subject of the next data set is P388. The data set can be described thus: Antileukemic activity against mouse P388 cells allografted in female CDF1 mouse assessed as change in body weight at 50 mg/kg, ip using hydroxypropylcellulose suspension total 9 daily doses started 24 hrs after tumor inoculation. It is filed as functional. The settings on record: route intraperitoneal. The gist of the method:
as §1
Consider `CNC(=O)OCc1c(COC(=O)NC)c(C)n(-c2ccccc2)c1C`, for which the Activity was -2 g.

The subject of a further data set is P388. Nature of the data set: Antileukemic activity against mouse P388 cells allografted in female CDF1 mouse assessed as change in body weight at 25 mg/kg, ip using hydroxypropylcellulose suspension total 9 daily doses started 24 hrs after tumor inoculation. It counts as functional. The settings on record: route intraperitoneal. The gist of the method:
as §1
As for `CNC(=O)OCc1c(COC(=O)NC)c(C)n(-c2ccccc2)c1C`, the Activity was -1.6 g.

In another data set the test system is P388. Nature of the data set: Antileukemic activity against mouse P388 cells allografted in male CDF1 mouse assessed as change in body weight at 25 mg/kg, ip using hydroxypropylcellulose suspension total 9 daily doses started 24 hrs after tumor inoculation. It counts as functional. The settings on record: route intraperitoneal. A digest of the protocol: as §8
In the case of `CNC(=O)OCc1c(COC(=O)NC)c(C)n(-c2ccccc2)c1C`, the Activity was -1.7 g.

The subject of another data set is P388. Nature of the data set: Antileukemic activity against mouse P388 cells allografted in male CDF1 mouse assessed as tumor growth inhibition at 12.5 mg/kg, ip using saline as vehicle total 9 daily doses started 24 hrs after tumor inoculation. It is filed as functional. The settings on record: route intraperitoneal. A digest of the protocol:
as §7
Turning to `CNC(=O)OCc1c(COC(=O)NC)c(C)n(-c2ccc(Cl)cc2)c1C`, the T/C is listed as 145%.

Another data set deals with P388. Nature of the data set: Antileukemic activity against mouse P388 cells allografted in female CDF1 mouse assessed as change in body weight at 6.25 mg/kg, ip using hydroxypropylcellulose suspension total 9 daily doses started 24 hrs after tumor inoculation. It is filed as functional. The settings on record: route intraperitoneal. The gist of the method:
as §1
As for `CNC(=O)OCc1c(COC(=O)NC)c(C)n(-c2ccccc2)c1C`, the Activity was -2.1 g.

For the next data set, the system named is Mus musculus. Nature of the data set: Toxicity in female CDF1 mouse allografted with mouse P388 cells assessed as survivors on day 5 at 50 mg/kg, ip using hydroxypropylcellulose suspension. It counts as organism-based. Details: dose 50 mg/kg, route intraperitoneal. The settings on record: in vivo. A digest of the protocol:
as §2
In the case of `CNC(=O)OCc1c(COC(=O)NC)c(C)n(-c2ccccc2)c1C`, the Activity result was “Non-toxic”.

The subject of another data set is P388. The data set can be described thus: Antileukemic activity against mouse P388 cells allografted in female CDF1 mouse assessed as change in body weight at 200 mg/kg, ip using hydroxypropylcellulose suspension total 9 daily doses started 24 hrs after tumor inoculation. It is filed as functional. The settings on record: route intraperitoneal. A digest of the protocol: as §1
On to `CNC(=O)OCc1c(COC(=O)NC)c(C)n(-c2ccccc2)c1C`, for which the Activity is reported as -1.5 g.
